Reference: ChEMBL document CHEMBL1143724, “4-Amino-5-vinyl-3(2H)-pyridazinones and analogues as potent antinociceptive agents: Synthesis, SARs, and preliminary studies on the mechanism of action” (Bioorg Med Chem, 2007)

Key:
[1] = biological target: Mu-type opioid receptor (Homo sapiens, UniProt P35372); experiment: Binding affinity to mu opioid receptor
[2] = biological target: Kappa-type opioid receptor (Homo sapiens, UniProt P41145); experiment: Binding affinity to kappa opioid receptor
[3] = biological target: Delta-type opioid receptor (Homo sapiens, UniProt P41143); experiment: Binding affinity to delta opioid receptor
[4] = test system: Mus musculus; experiment: Antinociceptive effect in sc dosed CD1 mouse; type: functional
Outline: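 Acetic acid abdominal constriction test, with compounds given sc 30 min before acetic acid. Writhes counted over 10 min. A response was scored as protected if below 3 SD of the control mean. Six to 8 mice per dose, at least 18 per experiment.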

Chain of Delta-type opioid receptor (P41143 whole entry): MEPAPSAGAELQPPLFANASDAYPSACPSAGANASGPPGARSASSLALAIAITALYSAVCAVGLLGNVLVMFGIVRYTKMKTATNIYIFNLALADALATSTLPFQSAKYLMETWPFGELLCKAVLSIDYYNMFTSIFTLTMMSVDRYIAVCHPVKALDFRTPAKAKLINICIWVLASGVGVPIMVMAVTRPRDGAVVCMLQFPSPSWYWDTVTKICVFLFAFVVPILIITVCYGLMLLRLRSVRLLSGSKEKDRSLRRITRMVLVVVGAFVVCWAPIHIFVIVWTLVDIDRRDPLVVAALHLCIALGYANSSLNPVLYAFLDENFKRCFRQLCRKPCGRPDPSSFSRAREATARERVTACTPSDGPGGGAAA
Chain of Mu-type opioid receptor (P35372 whole entry): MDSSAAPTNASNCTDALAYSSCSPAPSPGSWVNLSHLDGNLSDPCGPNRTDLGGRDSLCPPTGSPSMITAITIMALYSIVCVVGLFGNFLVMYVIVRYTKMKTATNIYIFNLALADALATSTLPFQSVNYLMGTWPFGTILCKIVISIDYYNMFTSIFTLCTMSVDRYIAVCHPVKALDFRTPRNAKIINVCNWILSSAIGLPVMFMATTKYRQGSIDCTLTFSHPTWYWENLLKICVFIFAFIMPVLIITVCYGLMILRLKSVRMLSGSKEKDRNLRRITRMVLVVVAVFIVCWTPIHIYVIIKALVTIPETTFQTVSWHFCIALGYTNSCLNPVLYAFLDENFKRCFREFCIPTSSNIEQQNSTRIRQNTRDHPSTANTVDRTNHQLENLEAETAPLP
Chain of Kappa-type opioid receptor (P41145 whole entry): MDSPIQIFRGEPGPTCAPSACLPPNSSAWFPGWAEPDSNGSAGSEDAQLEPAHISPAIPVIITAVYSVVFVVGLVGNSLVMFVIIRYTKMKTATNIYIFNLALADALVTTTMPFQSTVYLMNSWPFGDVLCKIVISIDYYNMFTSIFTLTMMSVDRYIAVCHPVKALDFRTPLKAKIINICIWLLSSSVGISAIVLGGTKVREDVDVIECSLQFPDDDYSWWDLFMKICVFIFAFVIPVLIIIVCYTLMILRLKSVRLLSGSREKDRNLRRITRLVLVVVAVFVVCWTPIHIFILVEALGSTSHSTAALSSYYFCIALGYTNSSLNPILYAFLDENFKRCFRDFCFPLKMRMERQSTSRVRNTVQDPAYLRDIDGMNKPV

## C=Cc1c(-c2ccccc2)nn(CCCC)c(=O)c1N
[1]
  Ki: > 10 µM
[2]
  Ki: > 10 µM
[3]
  Ki: > 10 µM

## C=Cc1c(-c2ccccc2)nn(C)c(=O)c1NCCc1ccccc1
[4]
  ED50: 89.4 mg/kg
